The record followed here is ChEMBL document CHEMBL2401667, “Synthesis of N-substituted acyclic β-amino acids and their investigation as GABA uptake inhibitors” (Eur J Med Chem, 2013).

The target of one test is T1, GABA transporter 4 (Mus musculus, UniProt P31650).
T1 sequence (P31650 whole entry): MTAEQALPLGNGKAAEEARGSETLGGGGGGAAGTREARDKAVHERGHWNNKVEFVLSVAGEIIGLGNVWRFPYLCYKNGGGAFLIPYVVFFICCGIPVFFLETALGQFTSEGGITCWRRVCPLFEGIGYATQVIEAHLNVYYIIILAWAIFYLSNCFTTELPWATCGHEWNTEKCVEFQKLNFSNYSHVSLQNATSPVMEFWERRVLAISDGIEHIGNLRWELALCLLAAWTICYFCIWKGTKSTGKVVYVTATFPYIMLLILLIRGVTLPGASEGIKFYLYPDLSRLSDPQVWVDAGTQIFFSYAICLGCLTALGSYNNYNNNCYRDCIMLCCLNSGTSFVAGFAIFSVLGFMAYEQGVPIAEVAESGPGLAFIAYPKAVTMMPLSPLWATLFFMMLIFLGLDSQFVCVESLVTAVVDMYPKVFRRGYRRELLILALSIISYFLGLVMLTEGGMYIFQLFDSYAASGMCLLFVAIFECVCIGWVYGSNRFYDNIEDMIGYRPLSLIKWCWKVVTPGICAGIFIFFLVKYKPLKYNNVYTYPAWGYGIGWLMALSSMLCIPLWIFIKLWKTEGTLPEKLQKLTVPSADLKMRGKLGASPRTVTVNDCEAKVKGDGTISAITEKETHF
Kind of test: Inhibition of GABA uptake at murine GAT-3 expressed in HEK293 cells. Type of test: cell-based.

In test [1] the target is Sodium- and chloride-dependent GABA transporter 1 (Mus musculus) (UniProt P31648). As to the kind of experiment: Remaining GABA uptake at murine GAT-1 expressed in HEK293 cells at 100 uM relative to control.
The target of another test is T2, GABA transporter 3 (Mus musculus, UniProt P31649).
T2 sequence (P31649 whole entry): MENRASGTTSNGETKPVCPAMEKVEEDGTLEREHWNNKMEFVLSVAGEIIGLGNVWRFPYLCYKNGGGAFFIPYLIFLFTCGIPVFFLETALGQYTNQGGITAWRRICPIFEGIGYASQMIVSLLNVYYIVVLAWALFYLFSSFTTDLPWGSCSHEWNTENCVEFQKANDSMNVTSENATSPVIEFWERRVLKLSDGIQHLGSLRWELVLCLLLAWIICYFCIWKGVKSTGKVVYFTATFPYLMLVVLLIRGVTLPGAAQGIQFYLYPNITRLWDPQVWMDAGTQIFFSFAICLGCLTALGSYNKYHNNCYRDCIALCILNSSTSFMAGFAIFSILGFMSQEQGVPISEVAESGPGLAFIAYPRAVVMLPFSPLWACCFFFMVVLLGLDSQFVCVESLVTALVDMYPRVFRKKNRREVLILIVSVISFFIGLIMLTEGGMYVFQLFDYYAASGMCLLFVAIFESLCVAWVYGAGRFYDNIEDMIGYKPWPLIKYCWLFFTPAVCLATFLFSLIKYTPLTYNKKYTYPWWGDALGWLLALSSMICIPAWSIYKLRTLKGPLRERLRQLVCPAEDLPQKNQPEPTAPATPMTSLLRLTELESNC
Kind of test: Inhibition of GABA uptake at murine GAT-2 expressed in HEK293 cells. Type of test: cell-based.

Test [2] has as its target T3, GABA transporter 2 (Mus musculus) (UniProt P31651).
T3 sequence (whole entry): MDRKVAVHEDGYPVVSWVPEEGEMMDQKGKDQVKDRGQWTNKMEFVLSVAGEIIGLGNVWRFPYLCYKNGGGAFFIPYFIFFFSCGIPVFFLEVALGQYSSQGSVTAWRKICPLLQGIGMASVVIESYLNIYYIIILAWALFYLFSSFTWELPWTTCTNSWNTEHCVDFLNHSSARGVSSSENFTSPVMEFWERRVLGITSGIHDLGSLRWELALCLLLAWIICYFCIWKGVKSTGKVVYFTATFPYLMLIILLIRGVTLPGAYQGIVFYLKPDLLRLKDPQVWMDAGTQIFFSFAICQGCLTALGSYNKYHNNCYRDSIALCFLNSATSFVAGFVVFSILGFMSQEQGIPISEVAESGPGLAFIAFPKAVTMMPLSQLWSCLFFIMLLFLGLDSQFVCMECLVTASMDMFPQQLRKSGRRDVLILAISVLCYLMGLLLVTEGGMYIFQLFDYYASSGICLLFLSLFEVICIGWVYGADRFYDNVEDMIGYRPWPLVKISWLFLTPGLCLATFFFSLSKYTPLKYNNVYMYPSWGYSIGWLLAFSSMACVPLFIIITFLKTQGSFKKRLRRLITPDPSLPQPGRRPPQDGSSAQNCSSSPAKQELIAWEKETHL
Kind of test: Remaining GABA uptake at murine BGT-1 expressed in HEK293 cells at 100 uM relative to control.

Test [3] concerns the target T4, GABA transporter 3 (Mus musculus) (UniProt P31649).
T4 sequence (whole entry): T2 sequence (P31649 whole entry)
As to the kind of experiment: Remaining GABA uptake at murine GAT-2 expressed in HEK293 cells at 100 uM relative to control.

Test [4] deals with Sodium- and chloride-dependent GABA transporter 1 (Mus musculus, UniProt P31648). As to the kind of experiment: Inhibition of GABA uptake at murine GAT-1 expressed in HEK293 cells. Type of test: cell-based.
Test [5] addresses Sodium- and chloride-dependent GABA transporter 1 (Homo sapiens, UniProt P30531). Kind of test: Inhibition of GABA uptake at GAT-1 (unknown origin).
A further test has as its target T5, GABA transporter 2 (Mus musculus, UniProt P31651).
T5 sequence (P31651 whole entry): T3 sequence (whole entry)
Kind of test: Inhibition of GABA uptake at murine BGT-1 expressed in HEK293 cells. Type of test: cell-based.

Test [6] addresses T3, GABA transporter 2 (Mus musculus). As to the kind of experiment: Remaining GABA uptake at murine BGT-1 expressed in HEK293 cells at 1 mM relative to control.
A short description of test [7]: Inhibition of GABA uptake at GAT-1 in porcine frontal cortex P2B fraction. Type of test: tissue-based, Sus scrofa. A digest of the protocol:
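Uptake assay on a P2B membrane preparation from porcine frontal cortex, which predominantly addresses the GAT1 subtype.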

A short description of test [8]: Inhibition of GABA uptake at GAT-3 in porcine brain stem P2C fraction. Further details: species or system Sus scrofa. A digest of the protocol:
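Uptake assay on a P2C membrane preparation from porcine brainstem, which predominantly addresses the GAT3 subtype.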

Chain of Sodium- and chloride-dependent GABA transporter 1 (Homo sapiens, UniProt P30531) (P30531 whole entry): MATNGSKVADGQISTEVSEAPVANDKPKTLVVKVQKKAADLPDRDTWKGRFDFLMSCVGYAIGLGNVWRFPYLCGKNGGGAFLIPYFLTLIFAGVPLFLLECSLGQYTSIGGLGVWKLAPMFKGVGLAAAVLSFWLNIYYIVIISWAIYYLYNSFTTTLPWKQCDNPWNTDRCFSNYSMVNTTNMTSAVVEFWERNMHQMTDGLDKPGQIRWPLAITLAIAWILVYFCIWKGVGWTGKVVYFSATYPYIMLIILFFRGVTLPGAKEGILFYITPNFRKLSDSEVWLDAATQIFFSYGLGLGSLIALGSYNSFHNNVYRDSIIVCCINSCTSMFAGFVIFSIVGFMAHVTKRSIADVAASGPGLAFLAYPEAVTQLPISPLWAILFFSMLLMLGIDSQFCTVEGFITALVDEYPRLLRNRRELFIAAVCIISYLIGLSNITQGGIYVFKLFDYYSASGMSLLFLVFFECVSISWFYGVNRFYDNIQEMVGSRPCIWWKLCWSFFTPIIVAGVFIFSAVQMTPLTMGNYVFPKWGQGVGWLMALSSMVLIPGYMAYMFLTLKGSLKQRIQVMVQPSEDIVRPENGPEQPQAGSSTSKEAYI

Usually IC50 stands for the concentration at which inhibition is half-maximal. In the case of `COc1ccc(C(/C=C/CNC(C)CC(=O)O)(c2ccc(OC)cc2)c2ccc(OC)cc2)cc1` (racemic), the IC50 on GABA transporter 4 is 60.3 µM; at GABA transporter 3, 63.1 µM. For the same molecule, the values for the remaining GABA uptake in test [1] and in [2] were 52% and 47%, respectively.
`COc1ccc(C(OCCNC(C)CC(=O)O)(c2ccc(OC)cc2)c2ccc(OC)cc2)cc1` (racemic) gave a 50% inhibitory concentration (IC50) on GABA transporter 4 of 33.9 µM. Further, the remaining GABA uptake came out at 48% in test [3], 114% in test [1] and 73% in test [2].
Consider `O=C(O)CCNCCOCCN1c2ccccc2Sc2ccccc21`, for which the remaining GABA uptake in [3] is 50%; in [2], 88%. In test [4], this molecule showed an IC50 of 35.5 µM.
With `O=C(O)CCNCCOCCN1c2ccccc2C=Cc2ccccc21`, the remaining GABA uptake in test [3] stood at 87%; in [1], 56%; in [2] it was 85%.
Turning to `O=C(O)[C@@H]1CCCN(CCOCCN2c3ccccc3Sc3ccccc32)C1`, in test [5], half-maximal inhibition (IC50) was put at 0.309 µM.
Take `CC(N)CC(=O)O` (racemic): the IC50 was 83.2 µM on GABA transporter 4, 50.1 µM in test [4], 813 µM on GABA transporter 2 and 46.8 µM against GABA transporter 3.
In the case of `O=C(O)CCNCCOCCN1c2ccccc2CCc2ccccc21`, the results for the remaining GABA uptake in test [3] and in [2] were 55% and 85%, respectively. In test [4], the 50% inhibitory concentration (IC50) was 20.4 µM.
On to `COc1ccc(C(/C=C/CNCCC(=O)O)(c2ccc(OC)cc2)c2ccc(OC)cc2)cc1`, for which the figures for the remaining GABA uptake in test [3], in test [1] and in test [2] were 94%, 77% and 47%, respectively.
The molecule `COc1ccc(C(OCCN2CCC[C@H](C(=O)O)C2)(c2ccc(OC)cc2)c2ccc(OC)cc2)cc1` showed a 50% inhibitory concentration (IC50) against GABA transporter 2 of 30.9 µM.
As for `CC(CC(=O)O)NCCOCCN1c2ccccc2C=Cc2ccccc21` (racemic), the results for the remaining GABA uptake in test [3] and in [2] were 84% and 82%, respectively. Further, it took 17.4 µM to reach half-maximal inhibition in [4] (IC50).
For `CC(CC(=O)O)NCCOCCN1c2ccccc2CCc2ccccc21` (racemic), the results for the concentration for half-maximal inhibition (IC50) (at GABA transporter 4; in [4]; against GABA transporter 3) were 339 µM, 13.2 µM and 214 µM, respectively. Besides, the remaining GABA uptake in [6] worked out at 69%.
For the molecule `COc1ccc(C(/C=C/CN2CCC[C@H](C(=O)O)C2)(c2ccc(OC)cc2)c2ccc(OC)cc2)cc1`, the values for the half-inhibitory concentration (IC50) (in test [4]; against GABA transporter 2) were 39.8 µM and 38 µM, respectively.
`COc1ccc(C(OCCNCCC(=O)O)(c2ccc(OC)cc2)c2ccc(OC)cc2)cc1` showed an IC50 on GABA transporter 4 of 42.7 µM. Moreover, the remaining GABA uptake in test [3] was determined as 40%; in [1], 57%; in test [2], 55%.
On to `CC(CC(=O)O)NCCC=C(c1ccccc1)c1ccccc1` (racemic), for which the remaining GABA uptake in test [3] was 82%; in test [2], 86%. Inhibition in test [4] was half-maximal at 4.57 µM (IC50).
The pIC50 is −log10 of the IC50, conventionally taken in molar units. High values mean a small IC50, low ones a large IC50. With `Cl.O=C(O)CCNCCC=C(c1ccccc1)c1ccccc1`, the negative logarithm of the IC50 (pIC50) in test [7] is 3.94; in [8], 3.36.
Turning to `NCCC(=O)O` [BETA-ALANINE], the 50% inhibitory concentration (IC50) is 34.7 µM against GABA transporter 4, 2820 µM in [4], 331 µM against GABA transporter 2 and 21.9 µM against GABA transporter 3.
Regarding `CC(CC(=O)O)NCCOCCN1c2ccccc2Sc2ccccc21` (racemic), the half-inhibitory concentration (IC50) was 8.71 µM in test [4] and 40.7 µM on GABA transporter 3. In addition, in test [2], the remaining GABA uptake was found to be 74%.
`O=C(O)[C@@H]1CCCN(CCOCCN2c3ccccc3CCc3ccccc32)C1` had an IC50 in test [5] of 39.8 µM.
On the same count and under the same terms, the result for `O=C(O)[C@@H]1CCCN(CCOCCN2c3ccccc3C=Cc3ccccc32)C1` reads 0.646 µM.
